Laboratory results reported in ChEMBL document CHEMBL1154416, “Haemophilus ducreyi is resistant to human antimicrobial peptides” (2007).
Calls of active or inactive are those of the source. The calls are words filed in the database; no cut-off is given here. Where a SMILES comes first, the peptide text is derived from it. Bridges are numbered along the chain shown (N, C = ends).

Columns and labels:
[Haemophilus] ducreyi [1] = Bactericidal activity against Haemophilus ducreyi 35000HP assessed as survival at 0.2 ug/ml by antibacterial susceptibility test relative to control; format: functional
How it was run: (§1)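 Viable bacteria counted by plating. Survival expressed as percentage of peptide-free control wells. Means ± standard errors of three independent assays; mixed-model analysis with Sidak adjustment, P<0.05.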

[Haemophilus] ducreyi [2] = Bactericidal activity against Haemophilus ducreyi CIP542 assessed as survival at 0.2 ug/ml by antibacterial susceptibility test relative to control; format: functional; how it was run: as §1
[Haemophilus] ducreyi [3] = Bactericidal activity against Haemophilus ducreyi CIP542 assessed as survival at 20 ug/ml by antibacterial susceptibility test relative to control; format: functional, organism-based; how it was run: as §1
[Haemophilus] ducreyi [4] = Bactericidal activity against Haemophilus ducreyi 35000HP assessed as survival at 20 ug/ml by antibacterial susceptibility test relative to control; format: functional, organism-based; how it was run: as §1
[Haemophilus] ducreyi [5] = Bactericidal activity against Haemophilus ducreyi 35000HP assessed as survival at 2 ug/ml by antibacterial susceptibility test relative to control; format: functional, organism-based; how it was run: as §1
Escherichia coli [6] = experiment: Bactericidal activity against Escherichia coli ML35 assessed as survival at 2 ug/ml by tenfold serial dilution assay relative to control; format: functional
How it was run: (§2)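 Mid-log-phase cells were suspended in 10 mM sodium phosphate (pH 7.4) with 1% brain-heart infusion broth and exposed to peptide dilutions for 1 h, at 33°C for H. ducreyi or 37°C for E. coli. Survivors were counted by plating, and survival was expressed as a percent of peptide-free control wells. Values are means of three independent assays.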

[Haemophilus] ducreyi [7] = Bactericidal activity against Haemophilus ducreyi CIP542 after 48 to 72 hrs by radial diffusion assay; format: functional; conditions: read-out: MEC
How it was run: (§3)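 Radial diffusion assay with salts omitted from the agarose underlay. Activity units are taken from inhibition zones around peptide-loaded wells. MEC is the x intercept of the best-fit line of activity against peptide concentration. Where fewer than two concentrations were active, MEC is recorded as >158 μg/ml, the assay's upper limit. Values are means of three independent assays, each run in duplicate.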

Escherichia coli [8] = experiment: Bactericidal activity against Escherichia coli ML35 assessed as survival at 0.5 ug/ml by twofold serial dilution assay relative to control; format: functional; how it was run: as §2
[Haemophilus] ducreyi [9] = Bactericidal activity against Haemophilus ducreyi 35000HP assessed as survival at 2 ug/ml by tenfold serial dilution assay relative to control; format: functional; how it was run: as §2
[Haemophilus] ducreyi [10] = Bactericidal activity against Haemophilus ducreyi 35000HP assessed as survival at 0.5 ug/ml by twofold serial dilution assay relative to control; format: functional; how it was run: as §2
Escherichia coli [11] = experiment: Bactericidal activity against Escherichia coli ML35 after 48 to 72 hrs by radial diffusion assay; format: functional; conditions: read-out: MEC; how it was run: as §3
[Haemophilus] ducreyi [12] = Bactericidal activity against Haemophilus ducreyi 35000HP after 48 to 72 hrs by radial diffusion assay; format: functional; conditions: read-out: MEC; how it was run: as §3
Escherichia coli [13] = experiment: Bactericidal activity against Escherichia coli ML35 assessed as survival at 20 ug/ml relative to control; format: functional; how it was run: as §1
[Haemophilus] ducreyi [14] = Bactericidal activity against Haemophilus ducreyi 35000HP assessed as survival at 2 ug/ml relative to control; format: functional; how it was run: as §1

Row | Structure (SMILES) | Activity ([Haemophilus] ducreyi [1]) | Activity ([Haemophilus] ducreyi [2]) | Activity ([Haemophilus] ducreyi [3]) | Activity ([Haemophilus] ducreyi [4]) | Activity ([Haemophilus] ducreyi [5]) | Activity (Escherichia coli [6]) [%] | minimal effective concentration ([Haemophilus] ducreyi [7]) [µg/mL] | Activity (Escherichia coli [8]) [%] | Activity ([Haemophilus] ducreyi [9]) [%] | Activity ([Haemophilus] ducreyi [10]) [%] | minimal effective concentration (Escherichia coli [11]) [µg/mL] | minimal effective concentration ([Haemophilus] ducreyi [12]) [µg/mL] | Activity (Escherichia coli [13]) [%] | Activity ([Haemophilus] ducreyi [14]) [%]
1 | CC[C@H](C)[C@@H]1NC(=O)[C@H](CCCNC(=N)N)NC(=O)[C@H](Cc2ccc(O)cc2)NC(=O)[C@H](CCC(=O)O)NC(=O)[C@H](CCC(N)=O)NC(=O)[C@H](CO)NC(=O)[C@H](CCCNC(=N)N)NC(=O)[C@@H]2CSSC[C@@H](C(=O)N[C@@H](CC(C)C)C(=O)N[C@@H](CCCNC(=N)N)C(=O)N[C@@H](CCCCN)C(=O)O)NC(=O)[C@@H]3NC(=O)[C@H](C)NC(=O)[C@H](Cc4ccc(O)cc4)NC(=O)[C@H]([C@@H](C)O)NC(=O)[C@H](CC(N)=O)NC(=O)[C@H]4CCCN4C(=O)[C@H](CSSC[C@H](NC(=O)[C@H](CCCNC(=N)N)NC(=O)[C@H](C)NC(=O)[C@H]([C@@H](C)O)NC(=O)CNC(=O)[C@H](Cc4ccc(O)cc4)NC(=O)CNC(=O)[C@@H](NC(=O)[C@@H](NC(=O)[C@H](CCCNC(=N)N)NC(=O)[C@H](CC(=O)O)NC(=O)[C@H](CC(C)C)NC(=O)[C@@H](N)CCC(=O)O)[C@@H](C)CC)CSS3)C(=O)N[C@@H](CCCNC(=N)N)C(=O)N[C@@H](CCCCN)C(=O)N[C@@H](CCCCN)C(=O)N2)NC(=O)[C@H](CCCNC(=N)N)NC(=O)CNC1=O | inactive | inactive | inactive | inactive | inactive | – | – | – | – | – | – | – | – | –
2 | CC[C@H](C)[C@H](NC(=O)[C@H](CCCCN)NC(=O)[C@H](CCC(=O)O)NC(=O)[C@H](CCCCN)NC(=O)[C@H](CO)NC(=O)[C@H](CCCCN)NC(=O)[C@H](CCCNC(=N)N)NC(=O)[C@H](Cc1ccccc1)NC(=O)[C@H](Cc1ccccc1)NC(=O)[C@H](CC(=O)O)NC(=O)CNC(=O)[C@H](CC(C)C)NC(=O)[C@@H](N)CC(C)C)C(=O)NCC(=O)N[C@@H](CCCCN)C(=O)N[C@@H](CCC(=O)O)C(=O)N[C@@H](Cc1ccccc1)C(=O)N[C@@H](CCCCN)C(=O)N[C@@H](CCCNC(=N)N)C(=O)N[C@H](C(=O)N[C@H](C(=O)N[C@@H](CCC(N)=O)C(=O)N[C@@H](CCCNC(=N)N)C(=O)N[C@H](C(=O)N[C@@H](CCCCN)C(=O)N[C@@H](CC(=O)O)C(=O)N[C@@H](Cc1ccccc1)C(=O)N[C@@H](CC(C)C)C(=O)N[C@@H](CCCNC(=N)N)C(=O)N[C@@H](CC(N)=O)C(=O)N[C@@H](CC(C)C)C(=O)N[C@H](C(=O)N1CCC[C@H]1C(=O)N[C@@H](CCCNC(=N)N)C(=O)N[C@H](C(=O)N[C@@H](CCC(=O)O)C(=O)N[C@@H](CO)C(=O)O)[C@@H](C)O)C(C)C)[C@@H](C)CC)C(C)C)[C@@H](C)CC [CATHELICIDIN] | inactive | inactive | inactive | inactive | inactive | 5 | > 158 | 3 | 16 | 43 | 6.2 | > 158 | – | –
3 | CC[C@H](C)[C@@H]1NC(=O)[C@@H]2CSSC[C@@H]3NC(=O)[C@H](Cc4ccccc4)NC(=O)[C@H](C)NC(=O)[C@H](Cc4c[nH]c5ccccc45)NC(=O)[C@H](CC(C)C)NC(=O)[C@H](CCCNC(=N)N)NC(=O)CNC(=O)[C@H](CCC(N)=O)NC(=O)[C@H](Cc4ccc(O)cc4)NC(=O)[C@H]([C@@H](C)CC)NC(=O)[C@H](CSSC[C@H](NC(=O)[C@H](Cc4ccc(O)cc4)NC(=O)[C@@H](N)CSSC[C@@H](C(=O)O)NC3=O)C(=O)N[C@@H](CCCNC(=N)N)C(=O)N[C@@H]([C@@H](C)CC)C(=O)N3CCC[C@H]3C(=O)N[C@@H](C)C(=O)N2)NC(=O)[C@H]([C@@H](C)O)NC(=O)CNC(=O)[C@H](Cc2ccc(O)cc2)NC(=O)[C@H](CCCNC(=N)N)NC(=O)[C@H](CCCNC(=N)N)NC(=O)[C@H](CCC(=O)O)NC(=O)CNC(=O)[C@H](C)NC1=O (H-CYCRIPACIAGERRYGTCIYQGRLWAFCC-OH; disulfide 1-29, 3-18, 8-28) | inactive | inactive | inactive | inactive | inactive | – | – | – | – | – | – | – | 10 | –
4 | CC[C@H](C)[C@@H]1NC(=O)[C@H](CCCCN)NC(=O)[C@H]([C@@H](C)O)NC(=O)[C@H](Cc2ccccc2)NC(=O)[C@H]([C@@H](C)CC)NC(=O)[C@@H]2CCCN2C(=O)[C@@H]2CSSC[C@@H](C(=O)N[C@@H](CCCCN)C(=O)O)NC(=O)[C@@H]3CSSC[C@H](NC(=O)[C@H](CC(N)=O)NC(=O)[C@H](Cc4ccc(O)cc4)NC(=O)[C@H](Cc4cnc[nH]4)NC(=O)[C@@H](N)CC(=O)O)C(=O)N[C@@H](C(C)C)C(=O)N[C@@H](CO)C(=O)N[C@@H](CO)C(=O)NCC(=O)NCC(=O)N[C@@H](CCC(N)=O)C(=O)N[C@@H](CSSC[C@H](NC(=O)[C@H]([C@@H](C)O)NC(=O)CNC(=O)[C@H](CCC(N)=O)NC1=O)C(=O)N[C@@H](Cc1ccc(O)cc1)C(=O)N[C@@H](CCCNC(=N)N)C(=O)NCC(=O)N[C@@H](CCCCN)C(=O)N[C@@H](C)C(=O)N[C@@H](CCCCN)C(=O)N3)C(=O)N[C@@H](CC(C)C)C(=O)N[C@@H](Cc1ccc(O)cc1)C(=O)N[C@@H](CO)C(=O)N[C@@H](C)C(=O)N2 (H-DHYNCVSSGGQCLYSACPIFTKIQGTCYRGKAKCCK-OH; disulfide 5-34, 12-27, 17-35) | inactive | inactive | inactive | inactive | inactive | – | – | – | – | – | – | – | – | –
5 | CC[C@H](C)[C@@H]1NC(=O)[C@H](CCCNC(=N)N)NC(=O)[C@H](Cc2ccc(O)cc2)NC(=O)[C@H](CCC(=O)O)NC(=O)[C@H](CCC(N)=O)NC(=O)[C@H](CO)NC(=O)[C@H](CCCNC(=N)N)NC(=O)[C@@H]2CSSC[C@@H](C(=O)N[C@@H](CC(C)C)C(=O)N[C@@H](CCCNC(=N)N)C(=O)N[C@@H](CCCCN)C(=O)O)NC(=O)[C@@H]3CSSC[C@H](NC(=O)[C@@H](NC(=O)[C@H](CCCNC(=N)N)NC(=O)[C@H](CC(=O)O)NC(=O)[C@H](CC(C)C)NC(=O)[C@@H](N)CCC(=O)O)[C@@H](C)CC)C(=O)NCC(=O)N[C@@H](Cc4ccc(O)cc4)C(=O)NCC(=O)N[C@@H]([C@@H](C)O)C(=O)N[C@@H](C)C(=O)N[C@@H](CCCNC(=N)N)C(=O)N[C@@H](CSSC[C@H](NC(=O)[C@H](CCCNC(=N)N)NC(=O)CNC1=O)C(=O)N1CCC[C@H]1C(=O)N[C@@H](CC(N)=O)C(=O)N[C@@H]([C@@H](C)O)C(=O)N[C@@H](Cc1ccc(O)cc1)C(=O)N[C@@H](C)C(=O)N3)C(=O)N[C@@H](CCCNC(=N)N)C(=O)N[C@@H](CCCCN)C(=O)N[C@@H](CCCCN)C(=O)N2 (H-ELDRICGYGTARCRKKCRSQEYRIGRCPNTYACCLRK-OH; disulfide 6-33, 13-27, 17-34) | – | – | – | – | – | – | > 158 | – | – | – | 12.6 | > 158 | <7 | >84
